From PubChem BioAssay
Yeast growth inh = chemicals that inhibit yeast BB579 growth in restrictive medium (lifespan-shortening candidates); S. cerevisiae BB579 growth, OD615, 48 h; inhibition, % at 10 µM; 0.51% of 140,000 active;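 active = inhibition above a set limit, 3 SD over the mean compound inhibition, cut at about 44% in these data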
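Test system: DeaD yeast strain BB579 / Buffer or medium: restrictive glucose-based CSMM-D medium / Doses: single 10 µM dose / Schedule: 4 h cell preincubation, 48 h compound exposure, 30 °C humidified / Technique: culture absorbance at 615 nm / Controls: amphotericin B positive control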
Phagocytosis inh = macrophage phagocytosis inhibition; 0.07% of 110,000 active; J774A.1 macrophage IgG-bead phagocytosis, imaging; AID 1029; inhibition, % at 5 µM;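 active = inhibition above the mean of the plate negative controls plus 5 SD, cut at about 13% in these data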;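 also: phagocytic index as fraction of beads internalized from green versus red external bead signal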
RAM inhibit = blocks the yeast RAM network; 1.8% of 190,000 active; AID 868; inhibition, % at 50 µM; S. cerevisiae dse1pr::URA3 reporter, 5-FOA growth OD615, 2 d; analog-sensitive cbk1-as2 kinase mutant strain;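 active = inhibition above a set limit, 3 SD over mean compound inhibition, cut at about 8.4% in these data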;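 also: inhibition rescues growth on 5-FOA so higher OD means more RAM inhibition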
Yeast life ext = yeast lifespan extension | S. cerevisiae growth with nicotinamide, OD615; deaD strain in restrictive glucose medium | inhibition of the nicotinamide effect, % at 10 µM | 0.68% of 130,000 active | AID 775;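 active = inhibition above a set limit, placed 3 SD over the median of all compounds, cut at about 26% in these data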
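Material: Modified budding yeast, DeaD strain | Medium: Restrictive glucose medium | Probe or stimulus: 1.5 mM nicotinamide | Dosing: Single dose 10 µM compound, 0.25% DMSO | Times: 48 h at 30 °C | Technique: OD615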
Numbers stand for hits; – = inactive; · = no result shown. Sampled rows, rich in hits. Any-hit rate of the full collection: about 2.7%.

SMILES	Yeast growth inh	Phagocytosis inh	RAM inhibit	Yeast life ext
O=C(c1ccco1)N1CCN(Cc2cccc([N+](=O)[O-])c2)CC1	·	·	–	·
O=C(Cc1cccs1)NNC(=S)NC(=O)c1ccccc1	86	–	–	–
CCSc1nc(O)c(C2OC(=O)c3c2ccc(OC)c3OC)c(=O)n1CC (configuration not stated)	–	–	–	–
CCOC(=S)SCC(=O)N1CCc2cc(OC)c(OC)cc2C1C1C(=O)CC(C)(C)CC1=O (configuration not stated)	–	·	–	–
COc1ccc(-n2c(COc3ccc(C)cc3)nnc2SCc2ccc(C#N)cc2)cc1	–	–	9.6	–
COc1ccc(CNC(=O)CSc2nnc(-c3ccc(NC(C)=O)cc3)n2C)cc1	48	–	–	–
COC(=O)c1ccc(COc2cc(O)c3c(c2)OC(C)(C)CC3=O)cc1	–	–	10.1	–
O=C1C2CCCN2C(c2ccco2)N1c1ccc(F)cc1 (configuration not stated)	·	·	–	·
COc1ccccc1CC1S/C(=N/N=C/c2ccco2)NC1=O (configuration not stated)	·	·	–	·
CCOC(=O)CNC(=O)C12CC3CC(C1)CC(c1ccc(C)cc1)(C3)C2	·	·	–	·
N/C(=N\OC(=O)COc1ccc2ccccc2c1Br)c1ccccn1	·	·	9.1	·
CCOc1ccccc1-c1nc(-c2cccc(Br)c2)no1	–	–	8.7	–
CC12C(=O)N(c3cccc4cccnc34)C(=O)C1C1C=CC2C1 (configuration not stated)	46	–	–	–
O=[N+]([O-])c1ccc(-n2cnc3ccccc32)c([N+](=O)[O-])c1	·	·	–	·
Cc1ccc(NC(=O)Cn2nnc(-c3ccccc3NC(=O)c3cccs3)n2)cc1	–	·	8.4	–
COc1ccc(C2c3c(-c4ccccc4O)n[nH]c3C(=O)N2CCc2ccc(OC)c(OC)c2)cc1 (configuration not stated)	–	·	11	–
CCCS(=O)(=O)N1CCN(S(=O)(=O)c2ccccc2)CC1	–	–	–	–
CSc1ncccc1C(=O)N1CCCC(CCC(=O)NCc2ccc(F)c(F)c2)C1 (configuration not stated)	·	·	–	·
CSCCC(NS(=O)(=O)c1ccc(Cl)cc1)C(=O)OCc1c(Cl)cccc1Cl (configuration not stated)	–	–	–	–
Cc1[nH]c2ccccc2c1C(=O)COC(=O)c1ccc2c(=O)n3c(nc2c1)CCC3	·	·	9.1	·
c1ccc(-n2cnc3cc(NCc4ccco4)ccc32)cc1	·	·	–	·
Cn1ccnc1SCC(=O)Nc1nc2c(F)c(F)c(F)cc2s1	·	·	–	·
COCCCn1c(=O)/c(=C\c2ccccc2OC(F)F)s/c1=C(/C#N)C(=O)N1CCOCC1	·	·	9.1	·
Cc1cccc(N/C(N)=N/c2nc(C)c(Cc3ccccc3)c(=O)[nH]2)c1	·	·	–	·
CCC(=O)N(CC(=O)Nc1sc(C)c(C)c1C(N)=O)C1CCCCC1	–	–	–	–
SMILES	Yeast growth inh	Phagocytosis inh	RAM inhibit	Yeast life ext
CCCCNC(=O)N(O)C1N(CCCC)C(=O)N(CC(=O)OC)C1(C)C (configuration not stated)	–	·	–	·
COc1cc(/C=C/C(=O)c2c(O)cc(C)oc2=O)cc(OC)c1O	–	–	–	56
CS(=O)(=O)N(CC(=O)Nc1ccccc1Sc1ccccc1)c1cccc(Br)c1	–	–	11	–
CCOc1ccccc1NC1=C(Cl)C(=O)N(Cc2ccccc2)C1=O	–	–	10.6	–
C(=N\c1ncnc2sccc12)/NOCc1ccccc1	70	–	–	–
Cc1ccc(S(=O)(=O)N2CCSC2c2ccco2)cc1 (configuration not stated)	–	–	–	–
Cc1cc(-c2ccccc2)nc(Cl)c1C#N	–	–	–	–
CSc1ncccc1C(=O)OCC(=O)NCc1ccc2c(c1)OCO2	·	·	–	·
CC(=O)c1ccc(NC(=O)c2ccc(CSc3ccccc3)o2)cc1	–	–	8.6	–
Cc1ccccc1C(=O)NNC(=O)CCC(=O)Nc1cccc(Cl)c1C	–	–	–	–
O=C(N/N=C/c1ccc(F)cc1)c1c(O)c2ccccc2[nH]c1=O	–	–	–	57.2
COCCNC(=S)N1CCc2cc(OC)c(OC)cc2C1COc1ccc(F)cc1 (configuration not stated)	·	·	8.8	·
Cc1ccc(NC(=S)Nc2ccc(Cl)c(Cl)c2)c(OC(F)F)c1	85	–	–	–
COCCCNC(=O)/C(C#N)=c1\s/c(=C\c2ccccc2OC(F)F)c(=O)n1CCCOC	–	–	–	–
CCOC(=O)c1c(NC(=O)CSc2nnc(C)s2)sc2c1CCCCC2	–	·	–	–
CS(=O)(=O)N1CCN(C(=O)c2ccccc2F)CC1	50	–	–	–
COc1cccc(C2CC(c3ccc(NS(C)(=O)=O)cc3)=NN2C(=O)c2ccccc2)c1OC (configuration not stated)	·	·	–	·
COc1ccc(C(=O)CCNc2cccc(Cl)c2)cc1	–	–	–	–
CCCCn1c(=O)c(C(=O)OCC)c(O)c2ccccc21	–	–	–	–
Cc1ccsc1C(C(=O)NC(C)(C)C)N(C(=O)c1csnn1)c1ccccc1 (configuration not stated)	·	·	10	·
CCN(C(=O)CSc1nc2ccccc2c(=O)n1C(C)COC)C1CCS(=O)(=O)C1 (configuration not stated)	·	·	–	·
CCOC(=O)c1c(-c2ccc(C)o2)csc1NC(=O)CSc1nnnn1-c1ccccc1	–	–	8.6	–
CCCCSc1nc(O)c(C2OC(=O)c3c2ccc(OC)c3OC)c(=O)n1C (configuration not stated)	–	–	–	61
COc1ccc(N2CCN(C(=O)C3(C)CC3(Cl)Cl)CC2)cc1 (configuration not stated)	–	–	–	–
O=C(Nc1ccc(Cl)cc1)NC1CCCC1Cc1ccco1 (configuration not stated)	–	–	8.8	–
SMILES	Yeast growth inh	Phagocytosis inh	RAM inhibit	Yeast life ext
COC(=O)C1CSC(C(=O)OC)N1C(=O)CN1CCN(c2ccccc2)CC1 (configuration not stated)	·	·	–	·
CCn1c(SCC(=O)NCc2ccccc2)nc2c(c1=O)SC(C)C2 (configuration not stated)	–	–	–	–
CC(=O)Nc1ccc2nc(NC(=O)COc3cccc(C)c3)sc2c1	·	·	–	·
Cn1c(N)c(C(=O)COC(=O)c2ncc(Cl)c(Cl)c2Cl)c(=O)n(C)c1=O	·	·	–	·
CCC(C(=O)NNC(=O)c1cnccn1)c1ccccc1 (configuration not stated)	–	–	–	–
Fc1cccc(F)c1-n1c(CN2CCCC2)csc1=S	·	·	–	·
CN(C)CCCNS(=O)(=O)c1ccc(Cl)s1	·	·	–	·
Cc1cc(N(CCO)CCO)ccc1C(c1ccc(N(CCO)CCO)cc1C)c1ccccc1Cl	–	–	–	–
COc1cccc(/C=C/C(=O)c2c(O)cc(C)oc2=O)c1O	–	–	–	47
CCc1cc(-c2n[nH]c(C)c2Oc2ccc(C(C)C)cc2)c(O)cc1O	90	–	–	–
O=C(CSc1nnc(SCc2ccccc2)s1)N/N=C/C=C\c1ccco1	–	–	11.1	–
CCOC(=O)C1=C(C)N(c2ccc(C)c(C)c2)C(=O)/C1=C\c1ccco1	–	–	11	–
CCCc1nnc(-c2cc(OC)c(OC)c(OC)c2)o1	–	–	–	–
CN(c1ccccc1)S(=O)(=O)c1cccc(NC(=O)c2cc(=O)c3ccccc3o2)c1	·	·	–	·
